Legend:
Type in all cases: functional
Staphylococcus aureus [1] = experiment: Antibacterial activity against penicillin-resistant Staphylococcus aureus assessed as inhibition of bacterial growth measured by broth microdilution method; details: time 24 hrs
Procedure, shortened: (§1)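 Broth microdilution MIC. A 0.5 McFarland suspension was diluted 10-fold and added at 1.5 × 10⁷ cfu/mL to 2-fold dilutions (0.125–64) in Mueller Hinton broth. Incubated aerobically 24 h at 37 °C. MIC was the lowest concentration with no visible turbidity.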

Escherichia coli = experiment: Antibacterial activity against penicillin-susceptible Escherichia coli ATCC 25922 assessed as inhibition of bacterial growth measured by broth microdilution method; details: time 24 hrs
Procedure, shortened: (§2)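 Broth microdilution in Mueller Hinton broth. A 0.5 McFarland suspension was diluted tenfold, giving an inoculum of 1.5 × 10⁷ cfu/mL. This was added to 2-fold serial compound dilutions from […]. Plates were incubated aerobically at 37 °C for 24 h. MIC was the lowest concentration with no visible turbidity.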

Staphylococcus aureus [2] = experiment: Antibacterial activity against Staphylococcus aureus assessed as inhibition of bacterial growth measured by broth microdilution method; details: time 24 hrs; procedure, shortened: as §2
Bacillus subtilis = experiment: Antibacterial activity against penicillin-susceptible Bacillus subtilis ATCC 9372 assessed as bacterial growth inhibition incubated for 24 hrs by CLSI protocol based broth microdilution method
[3] = system: Staphylococcus epidermidis; experiment: Antibacterial activity against penicillin-resistant Staphylococcus epidermidis assessed as inhibition of bacterial growth measured by broth microdilution method; details: time 24 hrs
Streptococcus pyogenes [4] = experiment: Antibacterial activity against erythromycin-resistant Streptococcus pyogenes 2 assessed as bacterial growth inhibition incubated for 24 hrs by CLSI protocol based broth microdilution method
Staphylococcus aureus [5] = experiment: Antibacterial activity against erythromycin-susceptible Staphylococcus aureus ATCC 25923 assessed as bacterial growth inhibition incubated for 24 hrs by CLSI protocol based broth microdilution method
Staphylococcus aureus [6] = experiment: Antibacterial activity against methicillin-resistant Staphylococcus aureus ATCC 43300 assessed as inhibition of bacterial growth by broth microdilution method; details: time 24 hrs; procedure, shortened: as §1
Bacillus pumilus = experiment: Antibacterial activity against penicillin-susceptible Bacillus pumilus CMCC 63202 assessed as bacterial growth inhibition by broth dilution method; details: time 24 hrs; procedure, shortened: as §2
Pseudomonas aeruginosa = experiment: Antibacterial activity against penicillin-susceptible Pseudomonas aeruginosa ATCC27853 assessed as bacterial growth inhibition incubated for 24 hrs by CLSI protocol based broth microdilution method
Streptococcus pyogenes [7] = experiment: Antibacterial activity against erythromycin-susceptible Streptococcus pyogenes clinical isolate 1 assessed as bacterial growth inhibition incubated for 24 hrs by CLSI protocol based broth microdilution method

SMILES	MIC (Staphylococcus aureus [1]) [µg/mL]	MIC (Escherichia coli) [µg/mL]	MIC (Staphylococcus aureus [2]) [µg/mL]	MIC (Bacillus subtilis) [µg/mL]	MIC [3] [µg/mL]	MIC (Streptococcus pyogenes [4]) [µg/mL]	MIC (Staphylococcus aureus [5]) [µg/mL]	MIC (Staphylococcus aureus [6]) [µg/mL]	MIC (Bacillus pumilus) [µg/mL]	MIC (Pseudomonas aeruginosa) [µg/mL]	MIC (Streptococcus pyogenes [7]) [µg/mL]
C[n+]1c2ccccc2c(-c2ccc(OC(F)(F)F)cc2)c2ccccc21.[I-]	64	> 64	2	4	32	4	0.5	2	8	> 64	1
COc1ccc(/C=C/c2c3ccccc3[n+](C)c3ccccc23)cc1OC.[I-]	64	> 64	8	8	32	4	4	16	1	> 64	2
CCCCc1ccc(C#Cc2c3ccccc3[n+](C)c3ccccc23)cc1.[I-]	8	> 64	4	4	8	8	4	4	2	> 64	8
COc1ccc(C#Cc2c3ccccc3[n+](C)c3ccccc23)cc1.[I-]	16	> 64	4	4	16	16	4	8	4	> 64	16
Cc1ccc(/C=C/c2c3ccccc3[n+](C)c3ccccc23)cc1.[I-]	8	64	1	1	2	0.5	0.5	4	0.5	> 64	0.25
CCc1ccc(-c2c3ccccc3[n+](C)c3ccccc23)cc1.[I-]	64	> 64	1	2	32	4	0.25	16	4	> 64	2
Cc1ccc(-c2c3ccccc3[n+](C)c3ccccc23)cc1.[I-]	> 64	> 64	4	4	64	16	1	64	8	> 64	4
COc1ccccc1C#Cc1c2ccccc2[n+](C)c2ccccc12.[I-]	16	> 64	4	8	16	16	8	8	2	> 64	16
COc1cccc(-c2c3ccccc3[n+](C)c3ccccc23)c1.[I-]	> 64	> 64	8	16	> 64	32	4	> 64	32	> 64	8
C[n+]1c2ccccc2c(-c2cccc([N+](=O)[O-])c2)c2ccccc21.[I-]	> 64	> 64	32	64	> 64	64	16	64	> 64	> 64	16
CCCOc1ccc(C#Cc2c3ccccc3[n+](C)c3ccccc23)cc1.[I-]	16	> 64	4	4	8	16	4	4	4	> 64	16
CCCCCNc1c2ccccc2[n+](C)c2ccccc12.[Cl-]	64	> 64	> 64	64	64	32	> 64	> 64	> 64	> 64	16
Cc1ccccc1C#Cc1c2ccccc2[n+](C)c2ccccc12.[I-]	8	> 64	2	8	16	16	4	4	8	> 64	8
